From PMC10746523 (iScience, 2023)
Read-outs that look alike come from different tables or passages of the source.

Experiments:
[1] = Photophysical characterization and relative fluorescence quantum yield; type: physicochemical; conditions: for Quantum Yield (relative fluorescence quantum yield, ΦFrel): ethanol, standard coumarin 343, 405/475 nm
Procedure, shortened: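 Relative quantum yield in ethanol: absorbance at 405 nm and fluorescence at ex/em 405/475 nm were measured for samples and for the coumarin 343 reference (Q_r 0.63 in ethanol). The refractive-index ratio was taken as 1.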

[2] = pH dependence of fluorescence intensity; type: physicochemical; conditions: 405/475 nm; 1 µM
[3] = Determination of pKa by UV-Vis absorbance; type: physicochemical; conditions: MES and Tris buffers of different pH, pH 5.2
[4] = Competitive oxidation assay with the ketone 1; conditions: ketone 1 (600 μM) alone treated with ONOO− (600 μM), Tris pH 7.5
Procedure, shortened: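 Ketone-competition variant of the microplate assay in 50 mM Tris pH 7.5: ketone competitor (600 μM) with ONOO⁻ (600 μM), alone or added after the probe (1 μM) had been pre-mixed 5 min with ONOO⁻ (600 μM). Probe plus ONOO⁻ without competitor was run in parallel. Fluorescence (ex/em 405/475 nm) was followed over time.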

[5] = cited from earlier work
[6] = tested on: PCLS; experiment: Confocal imaging of PCLS exposed to nitrogen mustard; type: cell-based, mice; conditions: 75 μM TEG-TC-ONOO–, compared to 75 μM LNPs with ∼4 μM DPPC-TC-ONOO–
[7] = Microplate time- and pH-dependent fluorescence response to ONOO−; conditions: probe 1 μM, ONOO− 600 μM
Procedure, shortened: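 Water-soluble probe (1 μM) was treated with ONOO⁻ (600 μM) in 50 mM MES (pH 5.8) or 50 mM Tris (pH 6.8, 7.8, 8.8). Fluorescence (ex/em 405/475 nm) was read on a microplate reader over time and expressed relative to untreated samples at t = 0 min.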

[8] = Solubility, stated in words; type: physicochemical; conditions: aqueous media and buffers
[9] = Selectivity against RONS, microplate F/F0; conditions: for F/F0: probe 1 μM
Procedure, shortened: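 Probe (1 μM final, from a 100 μM DMSO stock) was mixed with each RONS (estimated 600 μM) in 50 mM Tris pH 7.5 containing 600 μM EDTA. HO· was generated in situ from Fe(ClO₄)₂ plus H₂O₂ (36 mM), and ¹O₂ from NaOCl plus H₂O₂. Plate fluorescence (405/475 nm) was read at 1 and 60 min; F/F₀ = 60-min reading over t₀.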

[10] = in ethanol, cited from earlier work

O=c1oc2cc(O)ccc2cc1-n1cc(COCCOCCOCCO)nn1 [TEG-TC, 7-hydroxy-3-(4-((2-(2-(2-hydroxyethoxy)ethoxy)ethoxy)methyl)-1H-1,2,3-triazol-1-yl)-2H-chromen-2-one]
Brightness [1]: 10305
Extinction Coefficient [1]: 15613 M⁻¹ cm⁻¹
Max Em [1]: 471.4 nm
Max Ex [1]: 397.0 nm
Relative brightness [1]: 41.1
Quantum Yield (relative fluorescence quantum yield, ΦFrel) [1]: 0.66
fluorescence signal intensity at pH 7.5–8.8 relative to pH 5.8 [2]: 18- to 20 fold
pKa [3]: 7.1 ± 0.1

O=C(CCc1ccc(O)cc1)C(F)(F)F [Compound 1, 1,1,1-trifluoro-4-(4-hydroxyphenyl)butan-2-one]
fluorescence generation [4]: no fluorescence

O=NOO [ONOOH, peroxynitrous acid]
chemical half-life [5]: 0.63 s
pKa [5]: 6.8
biological half-life ([5]; estimated, depends on concentration of biological targets): 10–20 ms

O=C(Oc1ccc(CCC(=O)C(F)(F)F)cc1)Oc1ccc2cc(-n3cc(COCCOCCOCCO)nn3)c(=O)oc2c1 [TEG-TC-ONOO^–, 3-(4-((2-(2-(2-hydroxyethoxy)ethoxy)ethoxy)methyl)-1H-1,2,3-triazol-1-yl)-2-oxo-2H-chromen-7-yl (4-(4,4,4-trifluoro-3-oxobutyl)phenyl) carbonate]
signal within PCLS exposed to NM (405 nm excitation) [6]: considerably weak signals
fluorescence generation ([7]; pH 5.8 and 6.8): little or no fluorescence generation
fluorescence relative to untreated sample (t = 0 min) ([7]; pH 7.8, until 30 min): up to 6.5 times
fluorescence relative to untreated sample (t = 0 min) ([7]; pH 8.8, until 30 min): ≤ 8 times
Brightness [1]: 358
Extinction Coefficient [1]: 4475 M⁻¹ cm⁻¹
Max Em [1]: 472.0 nm
Max Ex [1]: 400.0 nm
Relative brightness [1]: 1.4
Quantum Yield (relative fluorescence quantum yield, ΦFrel) [1]: 0.08
solubility [8]: highly soluble
relative fluorescence enhancement for ONOO− compared to the other RONS [9]: ~36 fold
fluorescence intensity stronger than background ([9]; H2O2 600 μM, 60 min): 16%
F/F0 ([9]; H2O2 600 μM, 60 min): 1.16
increase in fluorescence ([9]; ONOO− 600 μM, 60 min): ~570%
F/F0 ([9]; ONOO− 600 μM, 60 min): 6.69
increase in fluorescence ([9]; absence of a redox species, 60 min): 13%
F/F0 ([9]; absence of a redox species, 60 min, Tris pH 7.5): 1.13
change in fluorescence ([9]; species other than ONOO−, 600 μM, 60 min): only negligible levels of change in fluorescence
F/F0 ([9]; ·NO 600 μM, 60 min): 1.03

O=C(O)c1cc2cc3c4c(c2oc1=O)CCCN4CCC3 [coumarin 343]
absolute fluorescence quantum yield (ΦF) [10]: 0.63
quantum yield of reference standard (Qr) ([10]; ref Sigma Aldrich): 0.63
